AHR activator: AHR activators, primary screen, cell-based, luminescence, luciferase reporter, human. 320,000 compounds, 2.5% hits. AID 2796, 2010. activation, % at 5 µM. Aryl hydrocarbon receptor (Homo sapiens), P35869. AHR-responsive luciferase reporter cells; in the data active = activation above about 47%;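 also: 0% = vehicle wells and 100% = reference agonist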
Target sequence (P35869 whole entry, looked up): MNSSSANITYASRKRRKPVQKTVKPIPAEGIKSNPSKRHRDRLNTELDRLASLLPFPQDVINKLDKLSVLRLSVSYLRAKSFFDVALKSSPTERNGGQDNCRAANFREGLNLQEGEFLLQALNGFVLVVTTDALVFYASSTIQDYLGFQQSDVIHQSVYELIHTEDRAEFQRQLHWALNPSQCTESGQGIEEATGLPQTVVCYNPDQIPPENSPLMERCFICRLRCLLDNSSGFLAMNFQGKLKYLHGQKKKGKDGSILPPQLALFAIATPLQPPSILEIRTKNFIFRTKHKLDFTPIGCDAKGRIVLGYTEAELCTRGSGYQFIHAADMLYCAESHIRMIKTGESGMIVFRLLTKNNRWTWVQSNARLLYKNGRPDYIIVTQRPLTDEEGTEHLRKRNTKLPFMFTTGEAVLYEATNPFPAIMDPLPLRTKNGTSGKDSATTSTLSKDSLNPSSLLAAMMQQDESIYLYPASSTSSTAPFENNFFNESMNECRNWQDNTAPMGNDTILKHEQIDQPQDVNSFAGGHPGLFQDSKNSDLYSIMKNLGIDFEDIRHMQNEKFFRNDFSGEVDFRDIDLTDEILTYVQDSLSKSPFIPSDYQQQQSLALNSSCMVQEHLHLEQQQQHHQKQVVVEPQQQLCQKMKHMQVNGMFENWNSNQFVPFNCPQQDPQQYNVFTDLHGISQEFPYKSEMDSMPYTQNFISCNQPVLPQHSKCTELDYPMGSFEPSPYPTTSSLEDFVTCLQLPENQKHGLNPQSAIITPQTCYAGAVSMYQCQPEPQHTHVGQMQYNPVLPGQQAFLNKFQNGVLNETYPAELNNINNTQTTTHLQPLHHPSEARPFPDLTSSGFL
Hsp70 activator: Hsp70 transcriptional activators, primary screen, cell-based, HeLa, Hsp70 promoter luciferase, luminescence, 10 µM. activation, % at 10 µM. HeLa Hsp70 promoter luciferase reporter; scaled: vehicle 0, proteasome-inhibitor control 100%. 200,000 compounds, 0.04% hits;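 active = activation above the mean across all tested compounds plus 3 SD, cutoff set per campaign, cut at about 5.5% in these data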;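 also: 100% = MG132 at 30 µM as the positive control and 0% = DMSO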
HSF1 inhib: HSF1 inhibitors in luciferase reporter cells, primary screen, cell-based, NIH3T3, luminescence. NIH3T3-HGL HSE-luciferase, MG132-induced, luminescence 8 h; active compounds read low. AID 2098, 2009. activity change, negative = inhibition, % at 7.5 µM (by protocol). 300,000 compounds, 0.77% hits;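 active = more than half of replicate wells show activity change below -50%, luminescence cut by over half; inconclusive = some wells, but at most half, below -50%; inactive = no replicate well below -50%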;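 also: luciferase reports HSF-1 transcriptional activity via heat shock element; 0% = median of DMSO wells and -100% = zero luminescence signal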
STAT3 act: IL-6 driven STAT3 reporter potentiators, primary screen, U3A cells, luciferase, luminescence, MLSCN library; IL-6 STAT3-luciferase reporter; 100% = signal with IL-6 EC80 alone; activation (% of control), % at 5.6 µM; 190,000 compounds, 0.91% hits; AID 871, 2007;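 active = activation above the screen-wide mean of compound activation plus 3 SD, cut at about 130% in these data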;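 also: 0% = background luminescence of wells with medium and substrate only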
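Material: STAT3-luciferase reporter U3A cells; Probe or stimulus: IL-6 (33 ng/mL); Incubation: compound pre-incubation 1 h before IL-6, then 6 h stimulation at 37 °C; Technique: luminescence from STAT3-driven luciferase reporter; Evaluation: % activation versus median of IL-6-stimulated wells; Controls: IL-6-only high control.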
PERK inh: block of dimerizer-induced PERK translation repression, primary screen, PERK inhibitor project, CHO PERK-DD cells, SEAP luminescence, HTS | Eukaryotic translation initiation factor 2-alpha kinase 3 (Homo sapiens), Q9NZJ5 | 220,000 compounds, 0.17% hits | CHO PERK-DD fusion, SEAP luminescence translation reporter | AID 1416, 2008 | inhibition, % at 5.6 µM;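 active = inhibition above the mean inhibition of all tested compounds plus 3 SD, set separately per screening campaign, cut at about 2.9% in these data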;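 also: PERK kinase domain activated by AP20187 dimerizer at 100 nM; 0% = DMSO with dimerizer and 100% = rapamycin at 8.4 µM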
PolyA inh: polyadenylation inhibitors in yeast reporter cells, primary screen, luminescence, S. cerevisiae; S. cerevisiae SKY197-pL101 polyadenylation reporter, beta-gal luminescence; efflux-impaired pdr1/pdr3 knockout yeast; score 100 = 6 SD above DMSO; activity score, % at 12 µM; 300,000 compounds, 0.02% hits; AID 1875, 2009;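 active = lowest replicate activity score at least 50, where 100 means six control SD above control mean; inconclusive = lowest score under 50 but half or more replicates reach 50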;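 also: yeast exposed to compound for 9 h at 30 °C; higher score means more reporter readthrough which indicates perturbed polyadenylation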
The depositor's hits bear a star. An excerpt weighted towards active compounds, which were near 3.6% of everything screened.

For COc1ccc(Oc2nnnn2-c2ccccc2)cc1 the results were AHR activator 4, Hsp70 activator 0, HSF1 inhib 18, STAT3 act 94, PERK inh 0 and PolyA inh -5.
For CCOC(=O)CCc1c(C)nc2cc(-c3ccc(F)cc3)[nH]n2c1=O the results were AHR activator 6, Hsp70 activator 0, HSF1 inhib 4, STAT3 act 83, PERK inh 0 and PolyA inh -11.
Screening CCOc1ccccc1NC(=O)CCC(=O)Nc1ccccc1OCC returned AHR activator 14, Hsp70 activator 0, HSF1 inhib 4, STAT3 act 97, PERK inh -1 and PolyA inh 2.
CCOC(=O)C1CCCN(CC(O)COCc2ccccc2OC)C1 (stereo unspecified) was read as AHR activator 1, HSF1 inhib -5 and PolyA inh -2.
CCn1nc(NC(=O)c2ccco2)c2cc3cc(C)ccc3nc21 was read as AHR activator 53*, HSF1 inhib 0, PERK inh 0 and PolyA inh -16.
Screening Cc1cccc(Nc2ncnc3nc[nH]c23)c1 returned AHR activator 13, Hsp70 activator 0, HSF1 inhib -1, STAT3 act 105, PERK inh 2 and PolyA inh 16.
Screening Cc1csc(SCC(=O)Nc2cc(S(=O)(=O)N3CCCC3)ccc2Cl)n1 returned AHR activator 1, Hsp70 activator 0, HSF1 inhib -54*, STAT3 act 102, PERK inh 0 and PolyA inh -16.
Screening Clc1ccccc1C1Nc2cccc3cccc(c23)N1 returned AHR activator 7, HSF1 inhib -6 and PolyA inh -1.
For O=C(/C=C/c1ccc(O)cc1)c1ccc(O)cc1O the results were AHR activator 66*, Hsp70 activator 0, HSF1 inhib 55, STAT3 act 114, PERK inh 0 and PolyA inh inconclusive.
`Cn1cc([N+](=O)[O-])c(C(=O)N/N=C\c2c[nH]c3ccccc23)n1` gave AHR activator 44, Hsp70 activator 0, HSF1 inhib -5, STAT3 act 115, PERK inh 1 and PolyA inh 16.
CCOC(CNC(=O)c1cccn2c(=O)c3c(C)c(C)sc3nc12)OCC was read as AHR activator 8, HSF1 inhib 0 and PolyA inh -15.
Screening CCc1cccc(NC(=S)N(CCOC)C(C)c2ccco2)c1 (stereo unspecified) returned AHR activator 2, HSF1 inhib -3, PERK inh 0 and PolyA inh 7.
Screening CCOc1cc(-c2sc(Nc3cc(C)ccc3OC)n[n+]2-c2ccccc2)ccc1OC returned AHR activator 17.
COc1ccc(/C=C/c2cccc[n+]2C)c(O)c1 was read as AHR activator -4, HSF1 inhib -6 and PolyA inh -3.
Screening NC(=O)c1cn(-c2ccccc2)nc1-c1cc2ccccc2oc1=O returned AHR activator 3, Hsp70 activator 0, HSF1 inhib 1, STAT3 act 98, PERK inh -1 and PolyA inh 1.
For CCOc1ccccc1NC(=O)c1ccccc1-c1nc(-c2ccccc2OC)no1 the results were AHR activator 64*, Hsp70 activator 0, STAT3 act 103 and PERK inh 0.
`O=C(Nc1ccc(Br)c(Cl)c1)c1ccco1` gave AHR activator 75*, Hsp70 activator 0, HSF1 inhib 9, STAT3 act 116, PERK inh 0 and PolyA inh -33.
O=C1c2ccccc2C(Nc2ccc3c(c2)OCCO3)N1c1ccccn1 (stereo unspecified) was read as AHR activator 7, Hsp70 activator 0, HSF1 inhib -70*, STAT3 act 106, PERK inh 0 and PolyA inh 17.
`Cc1cccc(-n2ccc(=O)c(C(=O)Nc3ccc(S(=O)(=O)Nc4nccc(C)n4)cc3)n2)c1` gave AHR activator -1, HSF1 inhib -1 and PolyA inh 1.
`O=C(NNc1c2ccccc2nc2ccccc12)c1ccccc1O` gave AHR activator 129*, Hsp70 activator 0, HSF1 inhib 9, STAT3 act 95, PERK inh 0 and PolyA inh -2.
For COc1cc2c(C(=O)N3CCN(C)CC3)c(C)oc2cc1Br the results were AHR activator 2, Hsp70 activator 0, HSF1 inhib -3, STAT3 act 93, PERK inh -1 and PolyA inh 5.
COc1ccc(Cl)cc1NC(=O)CN(C)C(=O)Cn1cnc2c1c(=O)n(C)c(=O)n2C was read as AHR activator -2, HSF1 inhib -74* and PolyA inh -8.
Screening CCc1nnc(NC(=O)CCC(=O)Nc2ccc(OC)cc2OC)s1 returned AHR activator 3, HSF1 inhib -2 and PolyA inh 2.
`O=c1cc(/C=C/c2c(F)cccc2Cl)[nH]c2ccccc12` gave AHR activator 61*, Hsp70 activator 0, HSF1 inhib 11, STAT3 act 109, PERK inh 1 and PolyA inh 15.
Screening COC(=O)c1ccc(/C=N/Nc2nc(-c3ccccc3)cs2)cc1 returned AHR activator 50*, Hsp70 activator 0, HSF1 inhib 0, STAT3 act 104, PERK inh 1 and PolyA inh -5.
Cc1cccc(NC(=S)NC(=O)c2ccc(Br)o2)c1C was read as AHR activator 36, Hsp70 activator 0, HSF1 inhib 44, STAT3 act 89, PERK inh 0 and PolyA inh 3.
`Oc1ccc(/C=N/Nc2ccccc2)cc1` gave AHR activator 9, Hsp70 activator 0, HSF1 inhib 2, STAT3 act 101, PERK inh 1 and PolyA inh -3.
`CC(=O)C[C@H](O)CC(=O)[C@@H]1OC(=O)CCCCCc2ccccc21` gave AHR activator 0.
For Cc1n[nH]c(=S)n1/N=C/c1ccc(-c2ccccc2[N+](=O)[O-])o1 the results were AHR activator 60*, Hsp70 activator 0, HSF1 inhib 11, STAT3 act 107, PERK inh 1 and PolyA inh 9.
Screening Clc1ncnc2c1oc1ccccc12 returned AHR activator 16, Hsp70 activator 0, HSF1 inhib 11, STAT3 act 134*, PERK inh 0 and PolyA inh 2.
`COc1ccccc1C(CNC(=O)c1oc2ccccc2c1C)N1CCCC1` (stereo unspecified) gave AHR activator 12.
Cc1n[nH]c(C)c1S(=O)(=O)Nc1ccc2c(c1)OCCO2 was read as AHR activator -1, Hsp70 activator 0, HSF1 inhib -62*, STAT3 act 91, PERK inh 1 and PolyA inh -9.
